Measurements from different studies.
Each line is one published result; the experiments were not run side by side.
Effect on: cell growth or viability

Structure (SMILES)	cell line	test	setting	measurement	result
CCN(Cc1cccc(Cl)c1)c1ccc(CO)c(Cl)c1	RBE	ATP luminescence	46 µM, 72 h	inhibition	59%
Nc1nc2ccc(-c3c/c(=N\c4ccccc4NC(=O)C4CCNC4)c4ccccc4o3)cc2o1 (centres unmarked)	MDA-MB-468	CCK-8	1 µM	inhibition	55.6%
O=C(Nc1ccc(Cl)cc1)C1CCCN(C(=O)c2cc(C(F)(F)F)cc(C(F)(F)F)c2)C1 (racemic)	HBL1	ATP luminescence	1 µM, 5 days	viability	92.8%
CNCCC(=O)Nc1ccccc1/N=c1\cc(-c2ccc3nc(N)oc3c2)oc2ccccc12	MDA-MB-468	CCK-8	1 µM	inhibition	40.6%
Cc1n[nH]c2ccc3nc(-c4ccc(C(=O)N(C)CCN(C)C)cn4)c4c(c3c12)CCCCC4	MV4-11	resazurin	72 h	GI50	0.713 µM
O=C(CCCCCCC(=O)Nc1ccccc1)NO	HBL1	ATP luminescence	0.5 µM, 5 days	viability	49.7%
CN(C)CC1(NC(=O)c2ccc(-c3nc4ccc5[nH]ncc5c4c4c3CCCC4)cc2)CC1	MV4-11	resazurin	72 h	GI50	0.536 µM
COc1ccc2/c(=N/c3ccccc3NC(=O)[C@@H](N)CO)cc(-c3ccc4c(c3)OCCO4)oc2c1	MDA-MB-468	CCK-8	1 µM	inhibition	15.1%
Cc1n[nH]c2ccc3nc(-c4ccc(C(=O)N(C)CCN(C)C)cc4)c4c(c3c12)CCC(F)(F)C4	MV4-11	resazurin	72 h	GI50	0.814 µM
C[C@H](N)C(=O)Nc1ccccc1/N=c1\cc(-c2ccc3c(c2)OCCO3)oc2c([N+](=O)[O-])cccc12	MDA-MB-468	CCK-8	1 µM	inhibition	1.9%
CCOC(=O)c1ccc(-c2nn(Cc3ccccc3)c3ccccc23)o1	RBE	ATP luminescence	46 µM, 72 h	inhibition	35%
CN(C)CCNC(=O)c1ccc(-c2nc3ccc4[nH]ncc4c3c3c2CCCC3)c(F)c1	MV4-11	resazurin	72 h	GI50	0.127 µM
O=C(/C=C/c1cccc(C(=O)NO)c1)NO	HBL1	ATP luminescence	0.5 µM, 5 days	viability	89.6%
OCc1ccc(-c2nn(Cc3ccccn3)c3ccccc23)o1	RBE	ATP luminescence	46 µM, 72 h	inhibition	70%
CN(C)CCNC(=O)c1ccc(-c2nc3ccc4[nH]ncc4c3c3c2CC(C)(C)CC3)cc1	MV4-11	resazurin	72 h	GI50	0.08 µM
O=C(Nc1cccc(Br)c1)c1cccc(S(=O)(=O)N2CCCCCC2)c1	HBL1	ATP luminescence	0.5 µM, 5 days	viability	110%

Structure (SMILES)	cell line	test	setting	measurement	result
NCCCC(=O)Nc1ccccc1/N=c1\cc(-c2ccc3c(c2)OCO3)oc2ccccc12	MDA-MB-468	CCK-8	1 µM	inhibition	8.13%
O=C(NO)c1ccc(CC(=O)N(CCO)c2ccccc2)cc1	HBL1	ATP luminescence	1 µM, 5 days	viability	107%
Nc1ccccc1/N=c1\cc(-c2ccc3c(c2)OCO3)oc2ccccc12	MDA-MB-468	CCK-8	1 µM	inhibition	5.28%
CN(C)CCNC(=O)c1ccc(-c2nc3ccc4[nH]ncc4c3c3c2CC(F)(F)CC3)cc1	MV4-11	resazurin	72 h	GI50	0.112 µM
C[C@H](Nc1ccc2c(c1)OCCn1cc(N3C(=O)OC[C@H]3C(F)F)nc1-2)C(N)=O	IM95	ATP luminescence	5 days	EC50	0.388 µM
CC(c1ccccc1)n1nc(-c2ccc(CO)o2)c2ccccc21 (centres unmarked)	RBE	ATP luminescence	46 µM, 72 h	inhibition	76%
O=C(CCCCCCSc1ccc2ccccc2c1)NO	HBL1	ATP luminescence	0.1 µM, 5 days	viability	112%
O=C(NC1CC1)c1ccc(-c2nc3ccc4[nH]ncc4c3c3c2CCCC3)cc1	MV4-11	resazurin	72 h	GI50	0.481 µM
OCc1ccc(N(Cc2ccc(F)cc2)Cc2ccc(F)cc2)cc1Cl	RBE	ATP luminescence	46 µM, 72 h	inhibition	78%
CN(C)CCNC(=O)c1ccc(-c2nc3ccc4[nH]ncc4c3c3c2CCCC3)s1	MV4-11	resazurin	72 h	GI50	0.157 µM
OCc1ccc(-c2nn(Cc3cccc(F)c3)c3ccccc23)o1	RBE	ATP luminescence	46 µM, 72 h	inhibition	60%
CC(=O)OC[C@H]1O[C@@H](n2cnc(N)nc2=O)[C@H](OC(C)=O)[C@@H]1OC(C)=O	HBL1	ATP luminescence	0.5 µM, 5 days	viability	111%
COCCC(=O)Nc1ccccc1/N=c1\cc(-c2ccc3c(c2)OCO3)oc2ccccc12	MDA-MB-468	CCK-8	1 µM	inhibition	2.51%
OCc1ccc(-c2nn(Cc3cncnc3)c3ccccc23)o1	RBE	ATP luminescence	46 µM, 72 h	inhibition	71%
COc1ccc2/c(=N/c3ccccc3NC(=O)[C@@H](N)C(C)(C)C)cc(-c3ccc4c(c3)OCO4)oc2c1	MDA-MB-468	CCK-8	1 µM	inhibition	2.98%
COc1cnccc1Cn1nc(-c2ccc(CO)o2)c2ccccc21	RBE	ATP luminescence	46 µM, 72 h	inhibition	85%
